Results taken from ChEMBL document CHEMBL1144562, “Synthesis of a new class of 2-anilino substituted nicotinyl arylsulfonylhydrazides as potential anticancer and antibacterial agents” (2007).
In brackets after ≈: the same amount, converted by molar mass.

Tests used:
A549 = test: Antitumor activity against A549 cells; type: functional; conditions: Homo sapiens
[1] = Antitumor activity against LOX IMV1 cells; type: functional; conditions: Homo sapiens
[2] = Antitumor activity against MALME 3M cells; type: functional; conditions: Homo sapiens
M14 = test: Antitumor activity against M14 cells; type: functional; conditions: Homo sapiens
SK-MEL-28 = test: Antitumor activity against SK-MEL-28 cells; type: functional; conditions: Homo sapiens
UACC-257 = test: Antitumor activity against UACC257 cells; type: functional; conditions: Homo sapiens
Summary of the method: (§1)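 Tested in the NCI 60-human-tumour-cell-line panel at five concentrations, in 10-fold dilutions from 10^-4 to 10^-8 M. Three parameters were taken from the dose-response data, each as log10 of the molar concentration: GI50 (50% net growth inhibition), TGI (total growth inhibition) and LC50 (50% net cell death).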

OVCAR-4 = test: Antitumor activity against OVCAR4 cells; type: functional; conditions: Homo sapiens
OVCAR-8 = test: Antitumor activity against OVCAR8 cells; type: functional; conditions: Homo sapiens
SK-OV-3 = test: Antitumor activity against SKOV3 cells; type: functional; conditions: Homo sapiens; summary of the method: as §1
A498 = test: Antitumor activity against A498 cells; type: functional; conditions: Homo sapiens
ACHN = test: Antitumor activity against ACHN cells; type: functional; conditions: Homo sapiens
TK-10 = test: Antitumor activity against TK10 cells; type: functional; conditions: Homo sapiens; summary of the method: as §1
PC-3 = test: Antitumor activity against PC3 cells; type: functional; conditions: Homo sapiens
DU-145 = test: Antitumor activity against DU145 cells; type: functional; conditions: Homo sapiens
MCF7 = test: Antitumor activity against MCF7 cells; type: functional; conditions: Homo sapiens
MDA-MB-231 = test: Antitumor activity against MDA-MB-231 cells; type: functional; conditions: Homo sapiens
T47D = test: Antitumor activity against T47D cells; type: functional; conditions: Homo sapiens; summary of the method: as §1
Escherichia coli = test: Antibacterial activity against Escherichia coli MTCC 448 after 18 hrs; type: functional; conditions: MTCC 448, 18 h
Summary of the method: (§2)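 Disc diffusion (Kirby–Bauer) on Mueller-Hinton agar inoculated with fresh bacteria at 1-5 × 10^4 cfu mL-1. Compounds were dissolved in DMF at a range of concentrations, and discs were placed in triplicate. Plates were incubated at 30 °C for 18 h. MIC was taken as the lowest concentration giving no visible bacterial growth on the plate.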

Pseudomonas aeruginosa = test: Antibacterial activity against Pseudomonas aeruginosa MTCC 424 after 18 hrs; type: functional; conditions: MTCC 424, 18 h; summary of the method: as §2
[3] = test system: Staphylococcus epidermidis; test: Antibacterial activity against Staphylococcus epidermidis MTCC 435 after 18 hrs; type: functional; conditions: MTCC 435, 18 h; summary of the method: as §2
Bacillus subtilis = test: Antibacterial activity against Bacillus subtilis MTCC 441 after 18 hrs; type: functional; conditions: MTCC 441, 18 h; summary of the method: as §2
Vibrio = test: Antibacterial activity against Vibrio species after 18 hrs; type: functional; summary of the method: as §2
786-0 = test: Antitumor activity against 786-0 cells; type: functional; conditions: Homo sapiens
CCRF-CEM = test: Antitumor activity against CCRF-CEM cells; type: functional; conditions: Homo sapiens
[4] = Antitumor activity against HL60 (TB) cells; type: functional, HL-60(TB); conditions: Homo sapiens, HL-60
Summary of the method: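 NCI 60-cell-line in vitro screen (leukaemia subpanel). Compound tested at five 10-fold dilutions from 10^-4 to 10^-8 M. Dose-response parameters: GI50 (concentration giving 50% net growth inhibition), TGI (total growth inhibition) and LC50 (50% net cell death), each reported as log10 of molar concentration.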

MOLT-4 = test: Antitumor activity against MOLT4 cells; type: functional; conditions: Homo sapiens
HOP-62 = test: Antitumor activity against HOP62 cells; type: functional; conditions: Homo sapiens
NCI-H226 = test: Antitumor activity against NCI-H226 cells; type: functional; conditions: Homo sapiens
COLO 205 = test: Antitumor activity against COLO205 cells; type: functional; conditions: Homo sapiens
HCC 2998 = test: Antitumor activity against HCC2998 cells; type: functional; conditions: Homo sapiens
HCT-116 = test: Antitumor activity against HCT116 cells; type: functional; conditions: Homo sapiens
HCT-15 = test: Antitumor activity against HCT15 cells; type: functional; conditions: Homo sapiens
HT-29 = test: Antitumor activity against HT29 cells; type: functional; conditions: Homo sapiens
KM12 = test: Antitumor activity against KM12 cells; type: functional; conditions: Homo sapiens
SW-620 = test: Antitumor activity against SW620 cells; type: functional; conditions: Homo sapiens; summary of the method: as §1
SF-268 = test: Antitumor activity against SF268 cells; type: functional; conditions: Homo sapiens
SF-295 = test: Antitumor activity against SF295 cells; type: functional; conditions: Homo sapiens
SF-539 = test: Antitumor activity against SF539 cells; type: functional; conditions: Homo sapiens
SNB-19 = test: Antitumor activity against SNB19 cells; type: functional; conditions: Homo sapiens; summary of the method: as §1
SNB-75 = test: Antitumor activity against SNB75 cells; type: functional; conditions: Homo sapiens; summary of the method: as §1
U-251 = test: Antitumor activity against U251 cells; type: functional; conditions: Homo sapiens; summary of the method: as §1
[5] = read-out: Log LC50 (the source's name) (converted)

O=C(NNS(=O)(=O)c1ccc(F)cc1)c1cccnc1Nc1ccc(Cl)cc1Cl
GI50 (A549): 17.4 µM
LC50 (A549): 97.7 µM
TGI (A549; read-out: Log TGI (converted)): 40.7 µM
GI50 [1]: 32.4 µM
LC50 [1]: > 100 µM
TGI ([1]; read-out: Log TGI (converted)): > 100 µM
GI50 [2]: 34.7 µM
CC50 [2, 5]: > 100 µM
TGI ([2]; read-out: Log TGI (converted)): > 100 µM
GI50 (M14): 46.8 µM
LC50 (M14): > 100 µM
TGI (M14; read-out: Log TGI (converted)): > 100 µM
GI50 (SK-MEL-28): 89.1 µM
LC50 (SK-MEL-28): > 100 µM
TGI (SK-MEL-28; read-out: Log TGI (converted)): > 100 µM
GI50 (UACC-257): 11.7 µM
LC50 (UACC-257): > 100 µM
TGI (UACC-257; read-out: Log TGI (converted)): 52.5 µM
GI50 (OVCAR-4): 38 µM
LC50 (lethal concentration, 50%) (OVCAR-4): > 100 µM
TGI (OVCAR-4; read-out: Log TGI (converted)): > 100 µM
GI50 (OVCAR-8): 26.9 µM
CC50 (OVCAR-8; [5]): > 100 µM
TGI (OVCAR-8; read-out: Log TGI (converted)): > 100 µM
GI50 (SK-OV-3): 38 µM
CC50 (SK-OV-3; [5]): > 100 µM
TGI (SK-OV-3; read-out: Log TGI (converted)): > 100 µM
GI50 (A498): 17.4 µM
LC50 (A498): 77.6 µM
TGI (A498; read-out: Log TGI (converted)): 36.3 µM
GI50 (ACHN): 45.7 µM
LC50 (ACHN): > 100 µM
TGI (ACHN; read-out: Log TGI (converted)): > 100 µM
GI50 (TK-10): 33.9 µM
LC50 (TK-10): > 100 µM
TGI (TK-10; read-out: Log TGI (converted)): > 100 µM
GI50 (PC-3): 14.8 µM
LC50 (PC-3): 69.2 µM
TGI (PC-3; read-out: Log TGI (converted)): 32.4 µM
GI50 (DU-145): 22.9 µM
LC50 (DU-145): > 100 µM
TGI (DU-145; read-out: Log TGI (converted)): 55 µM
GI50 (MCF7): 31.6 µM
LC50 (MCF7): > 100 µM
TGI (MCF7; read-out: Log TGI (converted)): > 100 µM
GI50 (MDA-MB-231): 28.8 µM
LC50 (MDA-MB-231): > 100 µM
TGI (MDA-MB-231; read-out: Log TGI (converted)): > 100 µM
GI50 (T47D): 18.6 µM
CC50 (T47D; [5]): > 100 µM
TGI (T47D; read-out: Log TGI (converted)): > 97.7 µM
MIC (Escherichia coli): 15 µg/mL (≈ 32.9 µM)
MIC (Pseudomonas aeruginosa): > 25 µg/mL
MIC [3]: 21 µg/mL (≈ 46.1 µM)
MIC (Bacillus subtilis): 9 µg/mL (≈ 19.8 µM)
MIC (Vibrio): 20 µg/mL (≈ 43.9 µM)
GI50 (786-0): 22.9 µM
LC50 (lethal concentration, 50%) (786-0): > 100 µM
TGI (786-0; read-out: Log TGI (converted)): 53.7 µM
LC50 (CCRF-CEM): > 100 µM
TGI (CCRF-CEM; read-out: Log TGI (converted)): > 100 µM
GI50 (CCRF-CEM; read-out: pGI50 (converted)): 20.9 µM
GI50 [4]: 25.1 µM
LC50 [4]: > 100 µM
TGI ([4]; read-out: Log TGI (converted)): 61.7 µM
GI50 (MOLT-4): 22.9 µM
LC50 (MOLT-4): > 100 µM
TGI (MOLT-4; read-out: Log TGI (converted)): > 100 µM
GI50 (HOP-62): 30.9 µM
CC50 (HOP-62; [5]): > 100 µM
TGI (HOP-62; read-out: Log TGI (converted)): 85.1 µM
GI50 (NCI-H226): 29.5 µM
CC50 (NCI-H226; [5]): > 100 µM
TGI (NCI-H226; read-out: Log TGI (converted)): 97.7 µM
GI50 (COLO 205): 16.2 µM
LC50 (COLO 205): > 100 µM
TGI (COLO 205; read-out: Log TGI (converted)): 51.3 µM
GI50 (HCC 2998): 30.2 µM
LC50 (HCC 2998): > 100 µM
TGI (HCC 2998; read-out: Log TGI (converted)): > 100 µM
GI50 (HCT-116): 30.2 µM
LC50 (HCT-116): > 100 µM
TGI (HCT-116; read-out: Log TGI (converted)): > 100 µM
GI50 (HCT-15): 26.9 µM
LC50 (HCT-15): > 100 µM
TGI (HCT-15; read-out: Log TGI (converted)): > 83.2 µM
GI50 (HT-29): 21.9 µM
LC50 (HT-29): > 100 µM
TGI (HT-29; read-out: Log TGI (converted)): 57.5 µM
GI50 (KM12): 22.9 µM
CC50 (KM12; [5]): > 100 µM
TGI (KM12; read-out: Log TGI (converted)): 49 µM
GI50 (SW-620): 28.8 µM
CC50 (SW-620; [5]): > 100 µM
TGI (SW-620; read-out: Log TGI (converted)): > 100 µM
GI50 (SF-268): 45.7 µM
LC50 (SF-268): > 100 µM
TGI (SF-268; read-out: Log TGI (converted)): > 100 µM
GI50 (SF-295): 37.2 µM
CC50 (SF-295; [5]): > 100 µM
TGI (SF-295; read-out: Log TGI (converted)): > 100 µM
GI50 (SF-539): 26.3 µM
LC50 (SF-539): > 100 µM
TGI (SF-539; read-out: Log TGI (converted)): 74.1 µM
GI50 (SNB-19): 29.5 µM
CC50 (SNB-19; [5]): > 100 µM
TGI (SNB-19; read-out: Log TGI (converted)): > 100 µM
GI50 (SNB-75): 25.7 µM
CC50 (SNB-75; [5]): > 100 µM
TGI (SNB-75; read-out: Log TGI (converted)): > 100 µM
GI50 (U-251): 28.8 µM
LC50 (U-251): > 100 µM
TGI (U-251; read-out: Log TGI (converted)): > 100 µM
